Laboratory results published in ChEMBL document CHEMBL3792296, “Synthesis and antiproliferative activity of 9-benzylamino-6-chloro-2-methoxy-acridine derivatives as potent DNA-binding ligands and topoisomerase II inhibitors” (Eur J Med Chem, 2016).
Calls of active or inactive are those of the source. The calls are words filed in the database; no cut-off is given here.

How the values were obtained:
[1] = test system: A549; assay: Induction of apoptosis in human A549 cells assessed as early apoptotic cells at 10 uM after 36 hrs by Annexin V-FITC/propidium iodide staining based FACS analysis (reference value: 0.29%); assay type: functional
In short: (§1)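 A549 cells seeded at 2 × 10⁵ per well, incubated overnight, then treated at 0, 5 or 10 µM. The legend gives 36 or 48 h; the methods section states 24 h. Annexin V-FITC/PI kit staining followed by flow cytometry. Early and late apoptotic cells expressed as cumulative percentage relative to control.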

[2] = test system: A549; assay: Cell cycle arrest in human A549 cells assessed as accumulation at G2/M phase at 5 uM after 36 hrs by propidium iodide staining based flow cytometry (reference value: 7.62%); assay type: functional
[3] = test system: A549; assay: Cellular uptake in human A549 cells at 1 to 5 uM after 4 hrs by FACS analysis; assay type: ADME, cell-based; details: a549, 4 h
In short: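 A549 cells treated with 1 or 5 µM for 4 h; 8 and 16 h also examined. Cells trypsinized, pelleted, resuspended in PBS and analysed at once by FACS. Intrinsic compound fluorescence read with 400 nm excitation, at least 10000 cells per sample.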

[4] = target: DNA topoisomerase 2-alpha (Homo sapiens) (UniProt P11388); assay: Inhibition of human recombinant topoisomerase 2-alpha expressed in Escherichia coli assessed as reduction in enzyme-mediated relaxation of supercoiled pBR322 DNA at 10 to 50 uM after 10 to 15 mins by agarose gel electrophoresis
Sequence of DNA topoisomerase 2-alpha (Homo sapiens) (P11388 whole entry): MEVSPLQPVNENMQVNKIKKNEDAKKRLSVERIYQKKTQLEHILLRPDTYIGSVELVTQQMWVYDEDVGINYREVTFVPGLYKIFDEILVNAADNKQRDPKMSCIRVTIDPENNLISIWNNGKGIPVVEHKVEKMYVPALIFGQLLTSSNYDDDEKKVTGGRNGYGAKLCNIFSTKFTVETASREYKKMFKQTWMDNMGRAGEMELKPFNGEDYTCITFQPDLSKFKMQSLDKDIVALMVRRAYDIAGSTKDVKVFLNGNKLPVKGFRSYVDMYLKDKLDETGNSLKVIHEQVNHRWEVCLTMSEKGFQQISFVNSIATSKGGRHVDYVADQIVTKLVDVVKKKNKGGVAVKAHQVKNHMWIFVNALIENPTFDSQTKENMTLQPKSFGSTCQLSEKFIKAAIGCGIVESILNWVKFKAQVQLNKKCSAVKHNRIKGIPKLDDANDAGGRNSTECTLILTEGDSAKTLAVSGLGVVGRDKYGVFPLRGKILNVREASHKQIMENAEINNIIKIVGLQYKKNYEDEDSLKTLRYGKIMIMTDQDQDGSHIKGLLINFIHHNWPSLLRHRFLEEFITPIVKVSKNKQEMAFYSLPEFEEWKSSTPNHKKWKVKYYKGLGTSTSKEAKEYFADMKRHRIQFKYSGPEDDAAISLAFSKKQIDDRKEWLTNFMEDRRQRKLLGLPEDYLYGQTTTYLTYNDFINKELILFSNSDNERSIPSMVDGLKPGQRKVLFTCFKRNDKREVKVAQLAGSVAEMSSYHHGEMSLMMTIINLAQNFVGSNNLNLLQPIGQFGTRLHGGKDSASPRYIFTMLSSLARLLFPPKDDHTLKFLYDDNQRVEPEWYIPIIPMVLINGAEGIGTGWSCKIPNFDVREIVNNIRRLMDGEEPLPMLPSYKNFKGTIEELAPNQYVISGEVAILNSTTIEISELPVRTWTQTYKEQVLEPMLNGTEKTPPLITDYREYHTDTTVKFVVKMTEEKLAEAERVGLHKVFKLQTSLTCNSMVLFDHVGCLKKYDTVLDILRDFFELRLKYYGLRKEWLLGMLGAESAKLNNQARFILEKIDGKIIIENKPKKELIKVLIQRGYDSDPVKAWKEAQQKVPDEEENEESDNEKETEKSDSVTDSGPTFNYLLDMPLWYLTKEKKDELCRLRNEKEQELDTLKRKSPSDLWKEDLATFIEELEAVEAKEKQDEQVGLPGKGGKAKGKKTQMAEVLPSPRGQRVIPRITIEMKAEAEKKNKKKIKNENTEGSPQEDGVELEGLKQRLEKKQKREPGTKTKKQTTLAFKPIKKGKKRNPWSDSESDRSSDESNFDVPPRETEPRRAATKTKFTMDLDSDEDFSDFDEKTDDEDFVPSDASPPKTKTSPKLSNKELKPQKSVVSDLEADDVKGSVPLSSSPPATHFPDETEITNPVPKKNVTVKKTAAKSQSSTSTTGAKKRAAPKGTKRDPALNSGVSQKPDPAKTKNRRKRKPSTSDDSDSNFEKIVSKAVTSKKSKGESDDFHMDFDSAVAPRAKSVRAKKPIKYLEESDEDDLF
In short: (§2)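 Relaxation of 500 ng supercoiled pBR322 by 1 unit human Topo I or Topo IIα, with or without compound, in 20 µL reaction buffer at 37 °C for 10-15 min. Reactions stopped with loading buffer, run on 0.8% agarose in TAE at 80 V for 30 min. Gels stained with ethidium bromide 2.5 µg/mL and viewed under UV.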

[5] = test system: A549; assay: Cell cycle arrest in human A549 cells assessed as accumulation at G0/G1 phase at 1 uM after 36 hrs by propidium iodide staining based flow cytometry (reference value: 61.65%); assay type: functional
[6] = target: DNA topoisomerase 2-alpha (Homo sapiens) (UniProt P11388); assay: Inhibition of human recombinant topoisomerase 2-alpha expressed in Escherichia coli assessed as reduction in enzyme-mediated relaxation of supercoiled pBR322 DNA at 100 uM after 10 to 15 mins by agarose gel electrophoresis; in short: as §2
[7] = test system: MCF7; assay: Antiproliferative activity against human MCF7 cells after 48 hrs by MTT assay; assay type: functional, cell-based; details: MCF7, 48 h
In short: (§3)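 MTT assay: cells seeded at 4-8 × 10³ per well, incubated overnight at 37 °C in 5% CO₂, then given fresh medium with graded compound concentrations or equal DMSO for 48 h. MTT (5 mg/mL solution) added for a further 4 h, formazan dissolved in DMSO, absorbance read at 490 nm. Six cancer cell lines tested.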

[8] = test system: A549; assay: Induction of apoptosis in human A549 cells assessed as late apoptotic cells at 5 uM after 48 hrs by Annexin V-FITC/propidium iodide staining based FACS analysis (reference value: 0.62%); assay type: functional; in short: as §1
[9] = test system: A549; assay: Cell cycle arrest in human A549 cells assessed as accumulation at S phase at 1 uM after 36 hrs by propidium iodide staining based flow cytometry (reference value: 30.73%); assay type: functional
[10] = test system: Calf thymus DNA; assay: Binding affinity to calf thymus DNA assessed as bathochromic shift at 10 uM after 5 mins by UV-vis spectrophotometry; assay type: nucleic-acid assay; details: Bos taurus
In short: (§4)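 ctDNA at 0-44 µM is added to compound at 10 µM final in Tris-HCl buffer (pH 7.4). UV-vis absorption spectra are recorded after 5 min standing. The binding constant K_b is taken from a plot of absorption data against DNA concentration.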

[11] = test system: A549; assay: Induction of apoptosis in human A549 cells assessed as late apoptotic cells at 10 uM after 36 hrs by Annexin V-FITC/propidium iodide staining based FACS analysis (reference value: 0.29%); assay type: functional; in short: as §1
[12] = test system: A549; assay: Cell cycle arrest in human A549 cells assessed as accumulation at G0/G1 phase at 0.5 uM after 36 hrs by propidium iodide staining based flow cytometry (reference value: 61.65%); assay type: functional
[13] = test system: Calf thymus DNA; assay: Binding affinity to calf thymus DNA after 5 mins by UV-vis spectrophotometry; assay type: nucleic-acid assay; details: Bos taurus; in short: as §4
[14] = test system: A549; assay: Induction of apoptosis in human A549 cells assessed as early apoptotic cells at 5 uM after 36 hrs by Annexin V-FITC/propidium iodide staining based FACS analysis (reference value: 0.29%); assay type: functional; in short: as §1
[15] = test system: A549; assay: Induction of apoptosis in human A549 cells assessed as early apoptotic cells at 10 uM after 48 hrs by Annexin V-FITC/propidium iodide staining based FACS analysis (reference value: 0.94%); assay type: functional; in short: as §1
[16] = test system: A549; assay: Antiproliferative activity against human A549 cells after 48 hrs by MTT assay; assay type: functional, cell-based; details: A549, 48 h; in short: as §3
[17] = test system: Calf thymus DNA; assay: Binding affinity to calf thymus DNA at 10 uM spectrofluorimetric analysis; assay type: nucleic-acid assay; details: Bos taurus
In short: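 Compound at 10 µM final in 10 mM Tris-HCl, pH 7.4, titrated with ctDNA at 0-64 µM final. Emission recorded 420-750 nm with excitation at 400 nm using a xenon arc lamp source. Quenching constant K derived by Stern-Volmer fit, F₀/F = 1 + K[Q], where [Q] is the DNA concentration.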

Drug uptake [3]: Active | inhibition [4]: Active | inhibition [6]: Active | IC50 [7]: 6.95 µM | Activity [10]: 10 nm | Kb [13]: 1.68 ×10⁵ /M | IC50 [16]: 0.61 µM | KSV [17]: 1.02 ×10⁵ /M
SMILES: COc1ccc(CNc2c3ccc(Cl)cc3nc3ccc(OC)cc23)cc1
Activity [1]: 3.24% | Activity [2]: 16.52% | Activity [5]: 60.83% | Activity [8]: 21.23% | Activity [9]: 29.55% | Activity [11]: 88.13% | Activity [12]: 61.48% | Activity [14]: 2.14% | Activity [15]: 8.8%
